Data on 3 compounds can be found in ChEMBL document CHEMBL1154262, “Inhibitors of osteoclast formation from rhizomes of Cibotium barometz” (J Nat Prod, 2009).

A short description of data set [1]: Inhibition of osteoclastogenesis in RANKL and M-CSF-stimulated mouse BMDM cells at 200 uM after 4 days by TRAP assay. The format is functional. As to conditions: 96 h. In a few lines: (§1)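 Mouse femur/tibia marrow cells grown 3 days at 37 °C in R-MEM/10% FBS with M-CSF 100 ng/mL to give BMMs, lifted with trypsin/EDTA. They were then differentiated with M-CSF 20 ng/mL and RANKL 100 ng/mL plus compound, with medium changed every 2 days. At day 4, TRAP staining was done and TRAP-positive multinucleated cells per well were counted relative to DMSO control.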

The test system of data set [2] is BMDM. Description: Inhibition of osteoclastogenesis in RANKL and M-CSF-stimulated mouse BMDM cells after 4 days by TRAP assay. The format is functional, cell-based. In a few lines:
as §1

The nature of data set [3]: Cytotoxicity against RANKL and M-CSF-stimulated mouse BMDM cells at 100 to 200 uM after 72 hrs by MTS-cell titer assay. The format is cell-based. In a few lines: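 Bone marrow macrophages from femora and tibia of 6-8 week old mice, expanded 3 days in R-MEM/10% FBS with M-CSF 100 ng/mL, then trypsin/EDTA-lifted. Cells exposed to compound alongside recombinant M-CSF 20 ng/mL plus RANKL 100 ng/mL for 72 h at 37 °C. Percent survival read by MTS (CellTiter 96 Aqueous) against DMSO-treated control.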
A general note: Tetrazolium assays rely on reduction of a dye to a coloured formazan, in cell work by metabolically active cells.

The compound `CC1=CC(=O)CC(C)(C)[C@@]1(O)/C=C/[C@H](C)O[C@@H]1O[C@H](CO)[C@@H](O)[C@H](O)[C@H]1O` [6S,9S-ROSEOSIDE] yielded an inhibition at 200 µM in data set [1] of 75%. Moreover, the results for the Activity result in data set [2] and in data set [3] were “Dose-dependent effect” and “Non-toxic”, respectively.

Turning to `CCCCC/C=C\C/C=C\CCCCCCCC(=O)OC[C@@H](O)CO[C@H]1O[C@H](CS(=O)(=O)O)[C@@H](O)[C@H](O)[C@H]1O`, the inhibition at 200 µM in data set [1] came to 97%. For the same compound, the Activity entry in data set [2] was “Dose-dependent effect”.

`CO[C@@H]1C[C@](O)(CO[C@@H]2O[C@H](CO)[C@@H](OC(=O)/C=C/c3ccc(O)c(O)c3)[C@H](O)[C@H]2O)[C@H](OC)O1` [CIBOTIUMBAROSIDE B]: the inhibition at 200 µM in data set [1] is 73%. Moreover, the Activity entry is “Dose-dependent effect” in data set [2] and “Non-toxic” in data set [3].

For orientation: inhibition means how much of the control response was suppressed. A lower inhibition goes with little suppression.
